In the library only some 2.2% were active in any assay of this set; here they are far more common.
ROMK primary – human ROMK K+ channel modulation, primary screen. B-score at 10 µM. Tet-inducible ROMK, thallium flux fluorescence; actives lie on both sides. P48048. AID 1918. 2% of 130,000 active;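 active = signal ratio slope over the read window, or its plate-corrected B-score, at least 3 SD from the plate mean, either direction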;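 also: B-score of the F/F0 ratio slope over 7 to 12 s after thallium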
Target sequence (P48048 whole entry, looked up): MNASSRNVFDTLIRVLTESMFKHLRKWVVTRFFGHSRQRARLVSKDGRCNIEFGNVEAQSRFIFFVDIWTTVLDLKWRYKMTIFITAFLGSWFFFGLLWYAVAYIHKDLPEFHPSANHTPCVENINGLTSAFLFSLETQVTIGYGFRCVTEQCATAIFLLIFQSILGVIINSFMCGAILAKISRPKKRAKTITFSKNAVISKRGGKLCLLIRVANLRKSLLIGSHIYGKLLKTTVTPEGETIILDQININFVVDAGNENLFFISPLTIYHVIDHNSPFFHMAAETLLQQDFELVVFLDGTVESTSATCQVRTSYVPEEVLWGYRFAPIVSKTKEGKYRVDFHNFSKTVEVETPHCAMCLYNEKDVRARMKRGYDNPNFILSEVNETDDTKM
Diaphorase inh – diaphorase inhibition or chemical oxidation counter-screen; diaphorase resazurin-to-resorufin fluorescence, NADH, 16 min; bacterial (C. kluyveri) enzyme, not human; inhibition, % at 20 µM; 0.69% of 190,000 active; AID 1217;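 active = primary screen inhibition at 20 µM above a set limit, cut at about 50% in these data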;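 also: plate controls were DMSO with full reaction for no effect and wells lacking NADH for full effect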
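Test system: Clostridium kluyveri diaphorase enzyme / Quantity: diaphorase at 0.14 U/mL in enzyme working solution / Incubation: 16-min room-temperature incubation before reading / Benchmarks: NADH-free wells as positive control, DMSO-only neutral wells / Signal: resorufin fluorescence 544/590 nm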
Diaph act CS – activates diaphorase or chemically reduces, flagging diaphorase assay artifacts. Diaphorase/resazurin coupled assay, resorufin fluorescence, 16 min; stronger effect = higher value; 1 = vehicle wells, 0 = NADH-free wells. activation factor at 20 µM. 0.005% of 190,000 active. AID 1229;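 active = diaphorase activity raised at least twofold by the compound at 20 µM; inactive = activation factor below 2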
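Test system: Clostridium kluyveri diaphorase, purified enzyme; input: enzyme 0.07 U/mL final; buffer or medium: 50 mM HEPES pH 7.4 with 4.542 mM MgCl2, 0.005% Tween 20; also added: 0.114 mM NADH and 0.1 mM resazurin, final amounts; schedule: 16 min enzyme reaction, ambient temperature; technique: fluorescence of resorufin, 544 nm excitation, 590 nm emission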
PMI act satM6P – increases human PMI activity with near-saturating mannose 6-phosphate | P34949 | 0.34% of 190,000 active | coupled PMI enzyme assay, resazurin fluorescence, 20 min; stronger effect = higher value; 1 = untreated enzyme, 0 = substrate-free blank | AID 1216 | activation factor at 20 µM;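 active = activation factor of 2 or more at 20 µM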
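Test system: Human PMI in coupled enzyme assay | Input: 15 ng/mL PMI | Medium: HEPES-buffered pH 7.4 with magnesium and detergent | Compound: One concentration, 20 µM, in 1% DMSO | Incubation: Enzyme reaction with compound 20 min at room temperature | Detection: Diaphorase-driven resazurin-to-resorufin fluorescence, excitation 544, emission 590 nm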
G6PDH counter – counter-screen for G6PDH assay hits: L. mesenteroides G6PDH inhibition | inhibition, % at 5 µM | 0.12% of 200,000 active | Purified L. mesenteroides G6PDH, diaphorase/resazurin coupled fluorescence, 45 min; in the data active = inhibition above about 50%
PMI activator – activators of human phosphomannose isomerase; 0.005% of 190,000 active; activation factor at 20 µM; AID 1214; purified human PMI, coupled resazurin fluorescence, 20 min; stronger effect = higher value; 1 = vehicle control, 0 substrate-free wells;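 active = activation factor of 2 or more at 20 µM, relative to plate controls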
Numbers without * were called inactive.

`COc1ccc(-c2nc(=S)c3c([nH]2)Oc2ccc(C)cc2C3)cc1O` gave ROMK primary -0.036, Diaphorase inh 2, Diaph act CS 1, PMI act satM6P 2.1*, G6PDH counter -6 and PMI activator 1.8.
For O=Cc1ccc2noc(-c3ccc(F)cc3)c2c1 the results were ROMK primary -3.1*, Diaphorase inh 12, Diaph act CS 0.9, PMI act satM6P 1.9, G6PDH counter -4 and PMI activator 1.4.
For COC1(NS(=O)(=O)c2ccc(Br)cc2)C(C)=CC(=O)C=C1C the results were ROMK primary -2.2, Diaphorase inh 52*, Diaph act CS 0.5, PMI act satM6P 0.4, G6PDH counter 38 and PMI activator 0.7.
`CC(C)C1C(C#N)=C(N)Oc2n[nH]c(-c3cccs3)c21` (centres undefined) gave Diaphorase inh 30, Diaph act CS 0.7, PMI act satM6P 0.8, G6PDH counter 1 and PMI activator 0.9.
For CCc1nnc(NC(=O)c2c(OC)cccc2OC)s1 the results were Diaphorase inh 0, Diaph act CS 1, PMI act satM6P 1, G6PDH counter 4 and PMI activator 0.9.
For O=S(=O)(c1ccc(N=C2NN=C(c3cc(F)ccc3F)CS2)cc1)N1CCOCC1 the results were ROMK primary 0.94, Diaphorase inh 1, Diaph act CS 1, PMI act satM6P 2.3*, G6PDH counter 5 and PMI activator 1.7.
COc1cccc(C(=O)NC2CC3CCCC(C2)N3CC(=O)Nc2ccccc2)c1 (centres undefined) was read as ROMK primary 1.3, Diaphorase inh 58*, Diaph act CS 0.4, PMI act satM6P 1, G6PDH counter 11 and PMI activator 0.8.
Screening CCCN1C(=O)/C(=C/c2c(NCCCOCC)nc3c(C)cccn3c2=O)SC1=S returned ROMK primary -2, Diaphorase inh -8, Diaph act CS 1.1, PMI act satM6P 0.8, G6PDH counter 8 and PMI activator 1.
`O=C(NC(=S)Nc1ccc(C(F)(F)F)cc1)c1csnn1` gave ROMK primary 7.4*, Diaphorase inh 11, Diaph act CS 0.9, PMI act satM6P 1.1, G6PDH counter 1 and PMI activator 1.1.
For CCOC(=O)c1ccc(N=C2SC(C(=O)NCCc3ccccc3)CC(=O)N2C)cc1 (centres undefined) the results were ROMK primary -0.2, Diaphorase inh 54*, Diaph act CS 0.5, PMI act satM6P 0.9, G6PDH counter -8 and PMI activator 0.9.
For COc1ccc(NC(=O)c2cc([N+](=O)[O-])ccc2O)cc1 the results were ROMK primary 4.5*, Diaphorase inh 11, Diaph act CS 0.9, PMI act satM6P 1, G6PDH counter 8 and PMI activator 1.1.
Screening COc1cc(/C=C(\C#N)C(=O)N2CCOCC2)ccc1OCc1ccccc1 returned ROMK primary 0.015, Diaphorase inh 14, Diaph act CS 0.9, PMI act satM6P 1, G6PDH counter 1 and PMI activator 1.1.
Cc1ccc(C(=O)CCC(=O)N2CCN(C(=O)c3ccco3)CC2)cc1 was read as ROMK primary -0.0055, Diaphorase inh -15, Diaph act CS 1.1, PMI act satM6P 1.1, G6PDH counter 8 and PMI activator 1.1.
C=CC[n+]1c(-c2ccc(Cl)cc2Cl)csc1Nc1c(C)n(C)n(-c2ccccc2)c1=O was read as ROMK primary -0.0056, Diaphorase inh 17, Diaph act CS 0.8, PMI act satM6P 0.9, G6PDH counter 10 and PMI activator 1.
Screening CCc1ccc2[nH]c(=O)c(C3C(C#N)=C(N)Oc4c3ccc3cccnc43)cc2c1 (centres undefined) returned Diaphorase inh 52*, Diaph act CS 0.5, PMI act satM6P 0.6, G6PDH counter 10 and PMI activator 0.8.
Screening CCc1ccc(-c2nc(CN3CCC(C(=O)NCCN(CC)c4ccccc4)CC3)c(C)o2)cc1 returned Diaphorase inh -2, Diaph act CS 1, PMI act satM6P 0.9, G6PDH counter 0 and PMI activator 1.
O=C(NNC(=S)NC(=O)c1ccccc1[N+](=O)[O-])c1ccccc1O was read as ROMK primary -0.32, Diaphorase inh 59*, Diaph act CS 0.4, PMI act satM6P 1.3, G6PDH counter 5 and PMI activator 1.1.
`O=C(NNc1ccc([N+](=O)[O-])cc1)c1ccccc1Cl` gave ROMK primary -0.56, Diaphorase inh -4, Diaph act CS 1, PMI act satM6P 1, G6PDH counter 5 and PMI activator 1.1.
For O=C(N/N=C/c1cn(-c2ccccc2)nc1-c1cc2ccccc2o1)c1ccncc1 the results were ROMK primary 0.051, Diaphorase inh 28, Diaph act CS 0.7, PMI act satM6P 0.8, G6PDH counter -8 and PMI activator 0.9.
For C/C(=C/C(=O)O)C(=O)Nc1cccc(C(F)(F)F)c1 the results were ROMK primary -0.68, Diaphorase inh 2, Diaph act CS 1, PMI act satM6P 1.1, G6PDH counter 10 and PMI activator 1.2.
For Nc1c(C(=O)C2CC2)sc2nc(-c3ccccc3)cc(C(F)(F)F)c12 the results were Diaphorase inh 8, Diaph act CS 0.9, PMI act satM6P 2*, G6PDH counter 13 and PMI activator 1.5.
For C#CCOCCOCCOCCNc1nc(N2CCN(C(=O)[C@H](CCC(=O)O)n3cc(C(N)Cc4ccc(O)cc4)nn3)CC2)nc(N2CCN(C(=O)[C@H](CCC(=O)O)n3cc(C(N)CC(C)C)nn3)CC2)n1 (some centres undefined) the results were Diaphorase inh 57*, Diaph act CS 0.4, PMI act satM6P 1.2, G6PDH counter 12 and PMI activator 0.9.
Screening CC1=NN(C(=O)Cc2ccccc2)C(O)(c2cccnc2)C1 (centres undefined) returned Diaphorase inh -2, Diaph act CS 1, PMI act satM6P 0.9, G6PDH counter 17 and PMI activator 0.9.
CCOP(=O)(OCC)c1nc(/C=C/c2ccccc2)oc1NCc1ccc(OC)cc1 was read as ROMK primary 0.15, Diaphorase inh 52*, Diaph act CS 0.5, PMI act satM6P 0.9, G6PDH counter 8 and PMI activator 0.9.
CCOC(=O)c1ccc(NC(=O)N2CCN(c3ccccc3OC)CC2)cc1 was read as Diaphorase inh 11, Diaph act CS 0.9, PMI act satM6P 0.9, G6PDH counter 22 and PMI activator 0.9.
For CC(=O)c1sc2nc(-c3ccc(C)cc3)c3c(c2c1N)CCCC3 the results were ROMK primary -0.01, Diaphorase inh 23, Diaph act CS 0.8, PMI act satM6P 1.7, G6PDH counter 1 and PMI activator 1.4.
Screening Cc1cc(O)c(/C=N/Nc2ccccc2Cl)c(=O)o1 returned Diaphorase inh 25, Diaph act CS 0.8, PMI act satM6P 2.2*, G6PDH counter 1 and PMI activator 1.4.
CC1CCN(C(=S)NCCc2ccccc2)CC1 was read as Diaphorase inh 7, Diaph act CS 0.9, PMI act satM6P 1, G6PDH counter 4 and PMI activator 1.
